Laboratory results reported in article PMC3306175 (Journal of Immunology (Baltimore, Md. : 1950), 2009).
Peptide text beside a SMILES is read from it.

Legend:
[1] = test system: DQ2-α-I/III- or DQ2-α-II-specific intestinal T cells; test: Dose-response assays with peptide-pulsed irradiated APCs on iTCLs and TCCs; type: cell-based, human
Method in brief: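 Autologous B-LCL APCs, irradiated, pulsed overnight at 37°C with 10-fold increasing doses of peptide. Peptide deamidated beforehand with TG2 (1:1 enzyme/substrate, 4 h, 37°C, Tris-HCl pH 6.8 with CaCl2, NaCl, DTT). APCs washed before adding T cells (3 × 10^4 iTCL or 1 × 10^4 TCC). IFN-γ ELISA on 48 h supernatants. Mean of duplicates; three separate experiments.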

[2] = test system: gliadin-reactive intestinal T cell lines (iTCLs) from HLA-DQ2+ celiac patients; test: IFN-γ production; type: cell-based, human; settings: for Number of patients whose iTCL recognized the peptide (positive IFN-γ response) / Percentage of patients recognizing the peptide: 14 adult HLA-DQ2+ CD patients, positive = IFN-γ at least twice medium alone; for Hierarchical clustering by intensity of IFN-γ responses (OD peptide / OD medium): 14 patients, Cluster 3.0, Pearson correlation; for IFN-γ response (in words): peptide 30 μg/ml; for Potency in eliciting T cell responses relative to 33-mer: polyclonal iTCLs or peptide-specific TCCs
Method in brief: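 iTCLs grown from collagenase-digested jejunal explants in X-Vivo15 with 5% AB serum, stimulated with irradiated PBMC, TG2-deamidated PT-gliadin (50 μg/ml) and IL-15 (10 ng/ml). T cells (3 × 10^4) were incubated with autologous EBV-B cells (6 × 10^4) and TG2-treated peptides (30 μg/ml; 37°C, 4 h, pH 6.8). IFN-γ was measured by ELISA at 48 h. Positive response: ≥2× medium. OD ratios were row/column-normalised, then clustered. Duplicates, ≥3 experiments.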

[3] = target: purified HLA-DQ2 molecules (Homo sapiens, UniProt P01909+P01920); test: HLA-DQ2 binding assay; settings: read-out: IC50 of binding to purified HLA-DQ2; TG2-deamidated peptides; inhibition of 0.1–1 nM 125I-radiolabeled probe peptide binding to purified HLA-DQ2 (5–500 nM), 48 h in PBS; three or more independent assays
Chain of purified HLA-DQ2 molecules (P01920 33-261, other chains not shown): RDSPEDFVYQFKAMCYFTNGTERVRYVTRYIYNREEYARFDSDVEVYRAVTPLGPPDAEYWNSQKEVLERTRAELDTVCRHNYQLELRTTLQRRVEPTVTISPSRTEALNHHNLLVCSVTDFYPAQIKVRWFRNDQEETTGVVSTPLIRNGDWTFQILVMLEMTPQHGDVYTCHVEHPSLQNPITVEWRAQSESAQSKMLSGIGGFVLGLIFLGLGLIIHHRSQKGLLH

[4] = test system: DQ2-α-I/III-specific T cell clones from patient CD230204; test: IFN-γ and proliferative responses of 17-mer-specific intestinal T cell clones; type: cell-based, human; settings: TCCs from patient CD230204; peptide 30 μg/ml (8–19 μM)
Method in brief: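 T cell clones were derived from the patient's intestinal T cell line by limiting dilution with irradiated allogeneic PBMC, B-LCL and PHA. Peptides were deamidated with TG2 (1:1, 4 h, 37°C, Tris-HCl pH 6.8, CaCl2, NaCl, DTT). Each clone (1 × 10^4) was cultured with autologous B-LCL. IFN-γ ELISA on 48 h supernatants; proliferation by [3H]thymidine added for a further 16 h. Duplicates.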

[5] = test system: iTCLs from patient CD041051; test: HLA restriction with anti-HLA-DR and anti-HLA-DQ blocking mAbs; type: cell-based, human; settings: peptide 15 μM; anti-HLA-DR and anti-HLA-DQ mAbs 10 μg/ml
Method in brief: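 Intestinal T cell lines came from collagenase-digested mucosal explants, expanded with irradiated PBMC, TG2-deamidated peptic-tryptic gliadin (50 μg/ml) and IL-15. For the assay, B-LCL APCs were preincubated 10 min with anti-HLA-DR (clone L243) or anti-HLA-DQ (clone SPV-L3) before peptide. T cells were then added. IFN-γ was measured by ELISA in 48 h supernatants. Duplicate wells, at least three independent experiments.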

Row | Molecule | Number of patients whose iTCL recognized the peptide (positive IFN-γ response) [2] | Hierarchical clustering by intensity of IFN-γ responses (OD peptide / OD medium) [2] | IFN-γ response (in words) ([2]; iTCL of patient CD090401) | other results
1 | CC(C)C[C@H](NC(=O)[C@H](CCC(N)=O)NC(=O)[C@@H](N)CC(C)C)C(=O)N[C@@H](CCC(N)=O)C(=O)N1CCC[C@H]1C(=O)N[C@@H](Cc1ccccc1)C(=O)N1CCC[C@H]1C(=O)N[C@@H](CCC(N)=O)C(=O)N1CCC[C@H]1C(=O)N[C@@H](CCC(=O)O)C(=O)N[C@@H](CC(C)C)C(=O)N1CCC[C@H]1C(=O)N[C@@H](Cc1ccc(O)cc1)C(=O)O [13-mer] (H-LQLQPFPQPELPY-OH) | five | strongest and more consistent responses | very high levels of IFN-γ | Potency in activating DQ2-α-II-specific iTCLs (dose-response) ([1]; iTCLs from CD041051, APCs pulsed overnight with 10-fold increasing doses of TG2-deamidated peptide): weak stimulatory capacity and only at very high concentration (10 μM); IFN-γ response (in words) ([2]; iTCL of patient CD041051): weak IFN-γ production
2 | CC(C)C[C@H](NC(=O)[C@H](CCC(=O)O)NC(=O)[C@@H]1CCCN1C(=O)[C@H](CCC(N)=O)NC(=O)[C@@H]1CCCN1C(=O)[C@H](Cc1ccc(O)cc1)NC(=O)[C@@H]1CCCN1C(=O)[C@H](CCC(N)=O)NC(=O)[C@@H]1CCCN1C(=O)[C@@H](N)CCC(N)=O)C(=O)N1CCC[C@H]1C(=O)N[C@@H](Cc1ccc(O)cc1)C(=O)N1CCC[C@H]1C(=O)N[C@@H](CCC(N)=O)C(=O)N1CCC[C@H]1C(=O)N[C@@H](CCC(N)=O)C(=O)N1CCC[C@H]1C(=O)N[C@@H](Cc1ccccc1)C(=O)O [18-mer] (H-QPQPYPQPELPYPQPQPF-OH) | – | strongest and more consistent responses | very high levels of IFN-γ | –
3 | CC(C)C[C@H](NC(=O)[C@H](CCC(N)=O)NC(=O)[C@@H](N)CC(C)C)C(=O)N[C@@H](CCC(N)=O)C(=O)N1CCC[C@H]1C(=O)N[C@@H](Cc1ccccc1)C(=O)N1CCC[C@H]1C(=O)N[C@@H](CCC(N)=O)C(=O)N1CCC[C@H]1C(=O)N[C@@H](CCC(N)=O)C(=O)N[C@@H](CC(C)C)C(=O)N1CCC[C@H]1C(=O)N[C@@H](Cc1ccc(O)cc1)C(=O)N1CCC[C@H]1C(=O)N[C@@H](CCC(N)=O)C(=O)N1CCC[C@H]1C(=O)N[C@@H](CCC(N)=O)C(=O)N[C@@H](CC(C)C)C(=O)N1CCC[C@H]1C(=O)N[C@@H](Cc1ccc(O)cc1)C(=O)N1CCC[C@H]1C(=O)N[C@@H](CCC(N)=O)C(=O)N1CCC[C@H]1C(=O)N[C@@H](CCC(N)=O)C(=O)N[C@@H](CC(C)C)C(=O)N1CCC[C@H]1C(=O)N[C@@H](Cc1ccc(O)cc1)C(=O)N1CCC[C@H]1C(=O)N[C@@H](CCC(N)=O)C(=O)N1CCC[C@H]1C(=O)N[C@@H](CCC(N)=O)C(=O)N1CCC[C@H]1C(=O)N[C@@H](Cc1ccccc1)C(=O)O [33-mer] (H-LQLQPFPQPQLPYPQPQLPYPQPQLPYPQPQPF-OH; N-terminus and C-terminus assumed) | 7 patients | strongest and more consistent responses | intermediate IFN-γ levels | IC50 [3]: 0.044 µM; IFN-γ production and proliferation of 17-mer-specific T cell clones [4]: vigorously reacted; Percentage of patients recognizing the peptide [2]: 50%; IFN-γ response (in words) ([2]; iTCL of patient CD041051): high response
4 | GQGIIQPQQPAQLIR [DQ2-γ-II] | – | low intensity of IFN-γ responses | – | IFN-γ response (in words) ([2]; iTCL of patient CD061204): recognizing
5 | LQPQQPFPQQPQQPYPQQPQ [DQ2-γ-V] | – | low intensity of IFN-γ responses | – | IFN-γ response (in words) ([2]; iTCL of patient CD230204): weakly
6 | PFPQQPQQPYPQQPQ [DQ2-γ-III] | – | low intensity of IFN-γ responses | recognized | IFN-γ response (in words) ([2]; iTCL of patient CD061204): recognizing
7 | PFRPQQPYPQPQPQY [Glia-20] | no responses | – | – | –
8 | PQLPQFLQPQPYPQPQLPYPQPQPF [25-mer] | – | strongest and more consistent responses | – | Potency in eliciting T cell responses relative to 33-mer [2]: as potent as 33-mer
9 | PQPQPFLPQLPYPQPQS [AG11] | – | strongest and more consistent responses | – | –
10 | PQPQPFPPQLPYPQPQS [AG12] | – | low intensity of IFN-γ responses | recognized | –
11 | PQQPQQSFPQQQQPA [DQ2-γ-I] | 5 patients | low intensity of IFN-γ responses | – | IFN-γ response (in words) ([2]; iTCL of patient CD230204): weakly
12 | QIPQQQQIPQQPQQF [Glu-5] | – | – | weak IFN-γ response | –
13 | QLQPFPQPQLPYPQPQP [17-mer] | – | strongest and more consistent responses | very high levels of IFN-γ | IFN-γ production and proliferation of 17-mer-specific T cell clones [4]: produced high levels of IFN-γ and proliferated; Potency in eliciting T cell responses relative to 33-mer [2]: as potent as 33-mer
14 | QLQPFPQPTLPYPQPQS [T65] | four | strongest and more consistent responses | recognized | –
15 | QPQQPFPQPQQPFPWQP [DQ2-ω-1] | five | strongest and more consistent responses | intermediate IFN-γ levels | IFN-γ production at 10-fold increased concentrations of peptide ([1]; iTCLs from patient CD041051): retained stimulatory activity even at low concentrations; IFN-γ production and proliferation of 17-mer-specific T cell clones [4]: no cross-reactivity occurred; Percentage of patients recognizing the peptide [2]: 35%; IFN-γ response (in words) ([2]; iTCL of patient CD041051): very high; IFN-γ response (in words) ([2]; iTCL of patient CD130406): responded; HLA restriction of recognition [5]: restricted by HLA-DQ2
16 | QQPPFSQQQQSPFSQ [Glt-156] | no intestinal T cell response | – | – | –
17 | SHIPGLERPSQQQPLPPQQTL [Glt(19–39)] | no intestinal T cell response | – | – | –
